Measurements as given in paper PMC11906766 (Scientific Reports, 2025).

Experiments:
hMAO-A = biological target: T1, hMAO-A (Homo sapiens, UniProt P21397); assay: hMAO-A inhibition assay; type: biochemical
T1 sequence (P21397 1-527): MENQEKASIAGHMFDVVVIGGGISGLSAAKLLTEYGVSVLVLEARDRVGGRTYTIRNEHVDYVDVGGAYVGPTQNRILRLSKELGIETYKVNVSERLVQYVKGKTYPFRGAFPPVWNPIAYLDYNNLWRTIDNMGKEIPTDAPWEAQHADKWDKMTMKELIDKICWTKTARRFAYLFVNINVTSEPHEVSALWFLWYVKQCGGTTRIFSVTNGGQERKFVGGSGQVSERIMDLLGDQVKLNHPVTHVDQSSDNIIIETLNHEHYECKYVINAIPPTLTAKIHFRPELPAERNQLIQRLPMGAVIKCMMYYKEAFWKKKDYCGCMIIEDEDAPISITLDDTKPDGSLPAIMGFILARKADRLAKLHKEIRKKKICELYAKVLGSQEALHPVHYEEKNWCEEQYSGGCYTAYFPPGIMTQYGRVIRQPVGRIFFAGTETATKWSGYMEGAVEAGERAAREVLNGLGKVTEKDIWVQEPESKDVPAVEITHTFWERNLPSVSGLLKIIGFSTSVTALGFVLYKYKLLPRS

hMAO-B = biological target: T2, hMAO-B (Homo sapiens, UniProt P27338); assay: hMAO-B inhibition assay; type: biochemical; conditions: for inhibition at 1 µM: read-out: hMAO-B Inhibition (%), at 1 µM
T2 sequence (P27338 1-520): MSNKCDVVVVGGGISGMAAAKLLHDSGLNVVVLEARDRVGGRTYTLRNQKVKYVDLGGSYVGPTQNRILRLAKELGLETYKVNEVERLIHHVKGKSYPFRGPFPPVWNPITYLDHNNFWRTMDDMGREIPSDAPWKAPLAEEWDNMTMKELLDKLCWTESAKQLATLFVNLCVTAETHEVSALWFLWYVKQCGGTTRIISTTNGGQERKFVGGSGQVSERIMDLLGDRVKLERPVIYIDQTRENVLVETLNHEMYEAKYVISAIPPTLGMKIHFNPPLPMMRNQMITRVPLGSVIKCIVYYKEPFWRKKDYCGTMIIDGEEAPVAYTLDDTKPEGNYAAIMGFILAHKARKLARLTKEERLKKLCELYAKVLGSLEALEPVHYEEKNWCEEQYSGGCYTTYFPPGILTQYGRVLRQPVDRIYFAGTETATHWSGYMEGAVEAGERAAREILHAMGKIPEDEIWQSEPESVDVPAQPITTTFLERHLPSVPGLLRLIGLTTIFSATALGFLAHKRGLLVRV

LPS-stimulated BV2 cells = assay: NO, TNF-α and IL-1β production in LPS-stimulated BV2 microglial cells; type: cell-based; conditions: LPS 100 ng/mL, 24 h
Outline: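 BV2 microglia were grown 48 h at 37 °C, then pre-treated with test compound for 6 h at 37 °C under 5% CO2, with 0.5% DMSO as vehicle. Medium was replaced by DMEM containing LPS 100 ng/mL (final) for 24 h at 37 °C. NO in the medium was measured with a nitric oxide assay kit; TNF-α and IL-1β by ELISA. Data are mean ± SD of ≥3 independent experiments, compared by Student's t-test.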

Compound	IC50 (hMAO-A) [µM]	inhibition at 1 µM (hMAO-B) [%]	also measured
COc1ccc(/C=C/C(=O)c2cccs2)cc1OC [Compound 10, (E)−3-(3,4-dimethoxyphenyl)−1-(thiophen-2-yl)prop-2-en-1-one]	> 40	< 5	
COc1ccc(/C=C/C(=O)c2cccs2)cc1O [Compound 11, (E)−3-(3-hydroxy-4-methoxyphenyl)−1-(thiophen-2-yl)prop-2-en-1-one]	> 40	16.6	
COc1ccc(/C=C/C(=O)c2ccc(Cl)s2)cc1OC [Compound 16, (E)−1-(5-chlorothiophen-2-yl)−3-(3,4-dimethoxyphenyl)prop-2-en-1-one]	> 40	14.5	
COc1ccc(/C=C/C(=O)c2ccc(Br)s2)cc1OC [Compound 18, (E)−1-(5-bromothiophen-2-yl)−3-(3,4-dimethoxyphenyl)prop-2-en-1-one]	> 40	12.3	
COc1ccc(/C=C/C(=O)c2ccc(C)s2)cc1O [Compound 19, (E)−3-(3-hydroxy-4-methoxyphenyl)−1-(5-methylthiophen-2-yl)prop-2-en-1-one]	> 40	28.2	
COc1ccc(/C=C/C(=O)c2ccco2)cc1O [Compound 20, (E)−1-(furan-2-yl)−3-(3-hydroxy-4-methoxyphenyl)prop-2-en-1-one]	> 40	< 5	
COc1ccc(/C=C/C(=O)c2ccc(C)o2)cc1O [Compound 21, (E)−3-(3-hydroxy-4-methoxyphenyl)−1-(5-methylfuran-2-yl)prop-2-en-1-one]	> 40	< 5	
COc1ccc(/C=C/C(=O)c2ccc[nH]2)cc1O [Compound 22, (E)−3-(3-hydroxy-4-methoxyphenyl)−1-(1H-pyrrol-2-yl)prop-2-en-1-one]	> 40	< 5	
lipopolysaccharide [LPS]			level of IL-1β compared to the control group (LPS-stimulated BV2 cells): 30.4 fold; level of NO compared to the control group (LPS-stimulated BV2 cells): 11.4 fold; level of TNF-α compared to the control group (LPS-stimulated BV2 cells): 26.3 fold

Second part, led by results:

IC50 (hMAO-A) [µM]	inhibition at 1 µM (hMAO-B) [%]	Compound	also measured
> 40		O=C(C=Cc1ccccc1)c1ccccc1 [Compound 1, 1,3-diphenyl-2-propen-1-one, reference compound]	
> 40	23.8	O=C(/C=C/c1ccccc1)c1cccs1 [Compound 2, (E)−3-phenyl-1-(thiophen-2-yl)prop-2-en-1-one]	IC50 (hMAO-B): 10.6 ± 1.4 µM; Selectivity Index (SI) (hMAO-B; SI = IC50 (hMAO-A) / IC50 (hMAO-B)): > 3
> 40	27	O=C(/C=C/c1ccc2ccccc2c1)c1cccs1 [Compound 8, (E)−3-(naphthalen-2-yl)−1-(thiophen-2-yl)prop-2-en-1-one]	
> 40	51.7	COc1ccc(/C=C/C(=O)c2cccs2)cc1 [Compound 9, (E)−3-(4-methoxyphenyl)−1-(thiophen-2-yl)prop-2-en-1-one]	
